Only some compounds are listed: those with a hit (about 5.9% of all), similar ones and a draw of the others.
IDH1 mut inh: IDH1 R132H (human) inhibition | O75874 | IDH1 R132H reductase, diaphorase/resazurin fluorescence, 60 min | inhibition, % at 10 µM | 0.18% of 70,000 active | AID 624101; in the data active means inhibition above about 34%; inconclusive means no clear call, values can overlap the other calls; inactive means below about 11%;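 further: 0% = DMSO and 100% = no enzyme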
Target sequence (O75874 whole entry R132H): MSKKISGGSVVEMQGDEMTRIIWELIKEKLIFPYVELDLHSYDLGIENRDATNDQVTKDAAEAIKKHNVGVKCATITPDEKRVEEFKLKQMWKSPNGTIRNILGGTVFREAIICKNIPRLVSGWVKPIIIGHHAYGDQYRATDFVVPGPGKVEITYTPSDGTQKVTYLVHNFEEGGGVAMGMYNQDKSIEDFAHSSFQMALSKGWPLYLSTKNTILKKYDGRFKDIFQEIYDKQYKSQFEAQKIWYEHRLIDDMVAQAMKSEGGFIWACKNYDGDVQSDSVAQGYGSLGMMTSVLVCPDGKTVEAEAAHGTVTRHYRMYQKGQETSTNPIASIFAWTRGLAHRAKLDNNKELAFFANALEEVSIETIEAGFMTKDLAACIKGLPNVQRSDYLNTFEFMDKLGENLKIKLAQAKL
T cruzi growth-1: blocks T. cruzi growth in NIH3T3 culture | AID 624255 | inhibition, % at 8.34 µM | T. cruzi beta-gal in NIH3T3, GalScreen luminescence, 90 h | 5.9% of 77,000 active;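 active means mean inhibition above about 93%, with at least 55% of replicates each passing it, limit read from the data, passing the limit was not always enough; inconclusive means only one of those two conditions holds; inactive means neither condition holds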
GASC1 inh: blocks human GASC-1 (KDM4C) demethylase activity; GST-KDM4C 2-372, H3K9me3 peptide, LANCE TR-FRET; Q9H3R0; 0.15% of 96,000 active; inhibition, % at 12.5 µM; AID 720574;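 active means mean replicate inhibition above about 25%, with at least 55% of replicates also reaching it, limit read from the data, passing the limit was not always enough; inconclusive means only one of those two conditions met; inactive means neither condition met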
Target sequence (Q9H3R0 2-372 limits assumed): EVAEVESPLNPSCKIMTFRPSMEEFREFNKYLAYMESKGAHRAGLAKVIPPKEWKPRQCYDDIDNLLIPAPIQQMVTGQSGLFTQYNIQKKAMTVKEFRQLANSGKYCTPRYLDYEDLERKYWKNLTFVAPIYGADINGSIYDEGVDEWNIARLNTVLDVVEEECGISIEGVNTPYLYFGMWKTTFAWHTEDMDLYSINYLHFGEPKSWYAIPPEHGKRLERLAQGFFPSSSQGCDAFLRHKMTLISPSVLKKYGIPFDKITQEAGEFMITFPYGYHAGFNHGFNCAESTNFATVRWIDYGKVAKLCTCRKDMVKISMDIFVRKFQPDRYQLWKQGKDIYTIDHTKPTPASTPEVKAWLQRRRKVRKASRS
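Material: N-terminal GST-fused human GASC-1 (KDM4C) fragment, residues 2-372. Input: 10 nM enzyme. Incubation: enzyme reaction 30 min, then detection 60 min, both room temperature. Doses: one test concentration per compound. Read-out basis: inhibition from TR-FRET ratio decrease. Detection: LANCE TR-FRET, excitation 340 nm, emissions 618 and 671 nm.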
Pf Dd2 growth: blocks growth of Plasmodium falciparum Dd2 parasites | P. falciparum Dd2 growth, SYBR Green, 72 h; hits give low values | activity change, % at 10 µM | 2.3% of 94,000 active; in the data active means activity change below about -80%; inconclusive means no clear call, values can overlap the other calls
T cruzi growth-2: Trypanosoma cruzi proliferation inhibition; 72% of 5,600 active; shares compounds with T cruzi growth-1; inhibition, % at 8.35 µM; AID 651739; T. cruzi beta-gal in NIH3T3, GalScreen luminescence, 90 h;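 active means mean replicate inhibition above about 95% and at least 55% of replicates individually reaching it, limit read from the data; inconclusive means only one of the two criteria is met; inactive means neither criterion is met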
T cruzi growth-3: inhibitors of T. cruzi proliferation. 21% of 5,600 active. shares compounds with T cruzi growth-1. inhibition, % at 2.09 µM. T. cruzi beta-gal in NIH3T3, GalScreen luminescence, 90 h;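 active means mean inhibition above about 95%, with at least 55% of replicates also reaching it, limit read from the data; inconclusive means meets just one of the two conditions; inactive means meets neither condition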;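 further: plate controls were neutral control median for no effect and positive control median for full effect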
3T3 cytotox: kills mouse NIH/3T3 fibroblasts; NIH/3T3 viability, CellTiter-Glo ATP luminescence, 90 h; 14% of 5,600 active; shares compounds with T cruzi growth-1; cytotoxicity (signal decrease), % at 8.35 µM;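 active means mean signal decrease across replicates above about 35% based on untreated-well scatter, with enough replicates individually passing, limit read from the data; inconclusive means no rule stated though some were filed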;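 further: 0% = median of neutral control wells and 100% = median of positive control wells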
3T3 cytotox 2: NIH/3T3 (mouse) viability loss; shares compounds with T cruzi growth-1; NIH/3T3 viability, CellTiter-Glo ATP luminescence, 90 h; inhibition, % at 24.9 µM; 56% of 5,600 active; AID 651744;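 active means mean loss of cell viability signal at or above a set limit, and enough replicates individually reaching it; inconclusive means meets only the mean limit or only the replicate share; inactive means meets neither condition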;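 further: 0% = median of neutral control wells and 100% = median of positive control wells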
* = called active by the depositor; ? = inconclusive; . = not tested or not shown.

SMILES | IDH1 mut inh | T cruzi growth-1 | GASC1 inh | Pf Dd2 growth | T cruzi growth-2 | T cruzi growth-3 | 3T3 cytotox | 3T3 cytotox 2
CCCN(C)C[C@H]1OCCCC[C@@H](C)Oc2ccc(NC(=O)c3ccccc3)cc2C(=O)N([C@H](C)CO)C[C@H]1C | . | 63.5 | -2.6 | -69.2 | . | . | . | .
C[C@H](CO)N1C[C@H](C)[C@H](CN(C)C(=O)Nc2ccc3c(c2)OCO3)Oc2cc(C#Cc3ccccc3)ccc2S1(=O)=O | 0.2 | 130.7* | -0.4 | -79.5 | 108.1* | 94.3 | -18.0 | 19.4
CO[C@H]1CN(C)C(=O)c2cc(NS(=O)(=O)c3cccc(F)c3)ccc2OC[C@H](C)N(Cc2cc(F)ccc2F)C[C@H]1C | -0.9 | 114.7* | -1.0 | -24.4 | 108.1* | 73.8 | -17.6 | 105.3*
COc1ccc(CN(C)C[C@@H]2OCCCC[C@@H](C)Oc3ccc(NC(=O)Nc4ccc(OC)cc4)cc3C(=O)N([C@H](C)CO)C[C@@H]2C)cc1 | 0.6 | 35.2 | . | 37.1 | . | . | . | .
N#C[C@H]1[C@@H](c2ccc(C#Cc3ccccc3F)cc2)[C@H](CO)N1C(=O)C1CC1 | . | 94.6 | -2.3 | -34.8 | . | . | . | .
COc1ccc(NC(=O)Nc2ccc3c(c2)C(=O)N([C@H](C)CO)C[C@H](C)[C@H](CN(C)Cc2ccc4c(c2)OCO4)OCCCC[C@H](C)O3)cc1 | 7.1 | ? | -0.1 | -68.0 | 98.2* | 99.2* | 9.3 | 103.2*
O=C(CSc1nnc(-c2ccncc2)o1)c1cc2ccccc2oc1=O | 0.5 | . | . | . | . | . | . | .
C[C@@H]1O[C@H]2Oc3c(-c4ccc(O)cc4)oc4cc(O)c(c(O)c4c3=O)-c3cc(ccc3O)/C=C\C(=O)OC[C@H]3O[C@@H](O[C@H]([C@H]1O)[C@H]2O)[C@H](O)[C@@H](O)[C@@H]3O | 0.1 | . | . | . | . | . | . | .
NC(=O)COc1ccccc1/C=N/NC(=O)CCCCC(=O)NO | -0.9 | . | . | . | . | . | . | .
CC(C)CC#Cc1ccc2c(c1)O[C@H](CN(C)C(=O)NC1CCCC1)[C@H](C)CN([C@@H](C)CO)S2(=O)=O | 4.1 | 120.2* | -0.2 | 9.8 | 110.4* | 79.0 | 19.6 | 80.9*
COc1ccc(NC(=O)Nc2cccc3c2O[C@@H](CN(C)Cc2ccc(Cl)c(Cl)c2)[C@@H](C)CN([C@H](C)CO)C3=O)cc1 | . | ? | . | -34.6 | 110.6* | 61.5 | -1.0 | 37.6*
COc1ccc(S(=O)(=O)N(C)C[C@H]2Oc3cc(C#CC4CC4)ccc3S(=O)(=O)N([C@@H](C)CO)C[C@@H]2C)cc1 | 1.2 | 102.4* | 0.6 | -73.4 | 96.5* | 90.8 | 52.8* | 67.3*
Cc1cc(C(=O)Nc2cccc3c2O[C@@H](CN(C)Cc2ccc(C(=O)Nc4ccccc4N)cc2)[C@@H](C)CN([C@H](C)CO)C3=O)n(C)n1 | . | 105.6* | -1.5 | -84.8* | 103.8* | 98.1* | -6.9 | -8.1
CCc1cnc(N2[C@H](C#N)[C@H](c3ccc(C#CC(C)C)cc3)[C@H]2CO)s1 | . | 106.8* | -1.2 | -13.4 | 98.0* | 108.4* | 16.0 | 25.5*
Cc1cc(=O)[nH]c(SCCOc2ccccc2C#N)n1 | 0.3 | . | . | . | . | . | . | .
N#C[C@H]1[C@H](c2ccccc2-c2ccccc2F)[C@H](CO)N1C(=O)C1CCOCC1 | . | . | 2.6 | -73.1 | . | . | . | .
C[C@H]1CCCCO[C@H](CN(C)Cc2ccc(C(F)(F)F)cc2)[C@@H](C)CN([C@@H](C)CO)C(=O)c2cc(NS(=O)(=O)c3ccccc3)ccc2O1 | . | ? | 0.3 | -36.0 | 91.0 | 96.5* | 2.8 | 104.4*
COC(=O)c1ccccc1NC(=O)c1ccc(Cl)c(S(=O)(=O)Nc2ccc(C)cc2C)c1 | 0.9 | . | . | . | . | . | . | .
Cc1ccc(-c2ccc([C@@H]3[C@@H](CO)N4CCCCN(C(=O)c5ccc(F)cc5)C[C@H]34)cc2)cc1 | . | 104.3* | 3.4 | -4.1 | 107.7* | 61.5 | 33.1 | 103.7*
O=C1C[C@H](c2ccc(O)cc2)Oc2c1c(O)cc(O)c2[C@@H]1C(=O)c2c(O)cc(O)cc2O[C@H]1c1ccc(O)cc1 | 4.4 | . | . | . | . | . | . | .
COc1ccc2c3c([nH]c2c1)[C@H](CO)N(Cc1nccs1)CC31CN(C(=O)C2CCC2)C1 | . | . | -0.2 | -18.4 | . | . | . | .
C[C@@H]1CN([C@@H](C)CO)C(=O)c2cc(NC(=O)Nc3ccccc3)ccc2O[C@@H](C)CCCCO[C@H]1CN(C)S(=O)(=O)c1ccccc1 | 0.3 | . | 0.4 | . | . | . | . | .
CCc1ccc2oc(-c3cccc(NC(=O)COc4ccccc4)c3)nc2c1 | 0.1 | . | . | . | . | . | . | .
COc1ccc(NC(=O)Nc2ccc3c(c2)C(=O)N([C@@H](C)CO)C[C@H](C)[C@H](CN(C)Cc2ccc(Cl)c(Cl)c2)OCCCC[C@@H](C)O3)cc1 | 0.2 | 124.9* | -0.4 | -38.9 | 101.2* | 115.4* | 11.3 | -8.0
O=C(COc1ccc([N+](=O)[O-])cc1)Nc1ccc2oc(-c3ccc(F)cc3)nc2c1 | -0.2 | . | . | . | . | . | . | .
SMILES | IDH1 mut inh | T cruzi growth-1 | GASC1 inh | Pf Dd2 growth | T cruzi growth-2 | T cruzi growth-3 | 3T3 cytotox | 3T3 cytotox 2
C[C@H](CO)N1C[C@H](C)[C@H](CN(C)C(=O)Nc2cccc3ccccc23)Oc2ncc(-c3cc4ccccc4o3)cc2C1=O | 0.2 | ? | 1.1 | -49.1 | 102.2* | 89.1 | 45.3* | 101.9*
COCC#Cc1ccc([C@@H]2[C@@H](CO)N3CCCCN(Cc4cncnc4)C[C@H]23)cc1 | . | 102.8* | -0.4 | 30.4 | 29.3 | 18.5 | -13.3 | 64.7*
Cc1ccc(NC(=O)C2CC(Cl)=CCC2C(=O)O)c(Br)c1 (stereo unspecified) | 0.1 | . | . | . | . | . | . | .
Nc1ncnc(Sc2nc3ccccc3s2)c1[N+](=O)[O-] | 0.8 | . | . | . | . | . | . | .
COc1ccc(S(=O)(=O)N(C)C[C@@H]2OCCCC[C@H](C)Oc3ccc(NC(=O)Nc4ccc(C(F)(F)F)cc4)cc3C(=O)N([C@@H](C)CO)C[C@@H]2C)cc1 | 2.5 | 97.2* | -0.6 | -79.1 | 111.3* | 114.7* | 27.3 | 3.8
Cc1cccc(C)c1NC(=O)CN(c1ccc(Br)cc1)S(C)(=O)=O | 0.3 | . | . | . | . | . | . | .
C[C@H]1CN([C@@H](C)CO)S(=O)(=O)c2ccc(-c3cccc(F)c3)cc2O[C@H]1CN(C)S(=O)(=O)c1ccc(F)cc1 | . | 118.3* | -0.5 | -54.4 | 99.2* | 107.6* | 25.9 | 52.2*
Cc1ccc2nc(-c3cccnc3)cc(C(=O)Nc3sc4c(c3C(N)=O)CCCCCC4)c2c1 | 0.5 | . | . | . | . | . | . | .
CCOC(=O)c1c(NC(=O)Cn2nc([N+](=O)[O-])c(Cl)c2C)sc2c1CCC2 | 0.5 | . | . | . | . | . | . | .
